Rows were chosen to be rich in hits. Some 2.3% of all compounds tested hit in one or more screens of this group.
KLF5 inh = kruppel-like factor 5 inhibition. DLD-1 KLF5 promoter-luciferase reporter, luminescence. inhibition, % at 5 µM. AID 1700. 0.23% of 290,000 active;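 active means inhibition above a per-plate limit of that plate's mean compound inhibition plus 3 SD, cut at about 60% in these data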;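 further: 0% = DMSO wells and 100% = LY294002 at 200 µM; higher means less KLF5 promoter-driven luciferase light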
HIF act = HIF pathway transcriptional activation; activation, % at 7.5 µM (by protocol); U2OS HRE-luciferase reporter, luminescence; normalized: DMSO 0%, desferrioxamine 100%; 0.32% of 300,000 active;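 active means mean activation of at least 10% of the iron chelator positive control signal, with at least half of replicates also reaching 10%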
Beta cell apopt = beta cell apoptosis inhibition; protection from apoptosis, % (concentration not given with the values); AID 435005; INS-1E cytokine-induced death, ATP luminescence, 48 h; percent of positive-control rescue, neutral wells zero; 0.8% of 300,000 active;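 active means Every replicate reaches about 75%, or at least half do and their mean reaches it too, limit read from the data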;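 further: 0% = cytokine-treated negative control wells and 100% = positive control rescue; higher means more ATP so stronger rescue from cytokine killing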
A1 inh = inhibitors of the anti-apoptotic protein A1, read as caspase activation; MEF A1-2A-BIM cells, Caspase-Glo 3/7 luminescence, 3 h; percent of clofoctol response, vehicle zero; AID 2462; caspase activation, % (concentration not given with the values); 0.066% of 330,000 active;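 active means over half of replicate activation scores above 10%, or exactly half above 10 with the replicate mean above 10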
T cruzi repl = blocks replication of Trypanosoma cruzi; AID 1885; 1.4% of 300,000 active; T. cruzi beta-gal in NIH3T3, luminescence, 90 h; inhibition, % (no concentration beside the values);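 active means mean inhibition across valid replicates above about 55%, limit read from the data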;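 further: signal also drops with host cell toxicity which is not excluded here; 0% = plate median of DMSO wells and 100% = zero luminescence signal; higher percent means less beta-gal luminescence so fewer parasites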
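Material: NIH/3T3 host cells with β-galactosidase reporter T. cruzi; Input: 5,000 host fibroblasts per well; Medium: DMEM, 2% fetal bovine serum; Compound: 50 nL DMSO compound solution per well; Schedule: 3 h host attachment, then at least 90 h co-culture; Detection: luminescent β-galactosidase signal after 60 min lysis.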
Starred values were filed as active, the others as inactive.

For CCOC(=O)C1CCN(Cc2ccc(OCc3ccccc3)c(OC)c2)CC1 the results were KLF5 inh -13.8, HIF act 0.2, Beta cell apopt 0.5, A1 inh 0.8 and T cruzi repl 16.4.
`COc1ccc([N+](=O)[O-])cc1NC(=O)COC(=O)Cn1cnc2ccccc2c1=O` gave Beta cell apopt -2.3 and A1 inh 1.1.
`CCCn1cc(CN2CCCC(C(=O)c3cccc(OC(C)C)c3)C2)c(C)n1` (stereo unspecified) gave KLF5 inh -15.4, HIF act 0.2, Beta cell apopt 0.7, A1 inh 0.5 and T cruzi repl inconclusive.
Screening CCc1cnccc1CCC(=O)Nc1ccccc1C returned HIF act 429.9*, Beta cell apopt -7.2, A1 inh 0.6 and T cruzi repl -1.7.
For CCN1CCN(S(=O)(=O)c2ccc(C(=O)Nc3sc4c(c3C(N)=O)CCN(CC)C4)cc2)CC1 the results were KLF5 inh -5.0, HIF act 0.0, Beta cell apopt -3.9, A1 inh 0.0 and T cruzi repl 5.6.
`Cc1ccc(S(=O)(=O)N2c3ccccc3OCC2c2ccccc2)cc1` (stereo unspecified) gave KLF5 inh -17.6, HIF act 0.5, Beta cell apopt -2.1, A1 inh -0.3 and T cruzi repl -6.2.
Cc1ccc(O)c(CNc2cccc3cccnc23)c1 was read as KLF5 inh 7.8, HIF act -0.6, Beta cell apopt 102.4*, A1 inh -0.2 and T cruzi repl 3.1.
Cc1nn(Cc2cccc(Oc3ccccc3)c2)c(C)c1NC(=O)NC12CC3CC(CC(C3)C1)C2 was read as KLF5 inh -26.7, HIF act -0.9, Beta cell apopt 12.2, A1 inh 0.0 and T cruzi repl 56.6*.
CCc1nnc(NC(=O)c2nc(S(=O)(=O)Cc3cccc(C)c3)ncc2Cl)s1 was read as KLF5 inh 14.7, HIF act -4.7, Beta cell apopt -30.4, A1 inh 1.3 and T cruzi repl 13.2.
For CCc1ccc(-c2cc(C(F)(F)F)n3nc(C(=O)Nc4cnn(Cc5ccc(C)cc5)c4)cc3n2)s1 the results were KLF5 inh -12.5, HIF act 0.0, Beta cell apopt 76.4*, A1 inh 2.3 and T cruzi repl 7.1.
For CN(C)CCN(C(=O)c1ccc2c(c1)OCCO2)c1nc2cc3c(cc2s1)OCO3 the results were KLF5 inh -44.0, HIF act 3.8, Beta cell apopt -8.4, A1 inh 0.6 and T cruzi repl 31.9.
COCCN1CCN(C(=O)c2cc(COc3cc(C)ccc3C)on2)CC1 was read as KLF5 inh -80.6, HIF act 4.1, Beta cell apopt -3.9, A1 inh -2.9 and T cruzi repl 0.3.
`COC(=O)c1cc(O)cc(OC)c1Oc1cc(C)cc(O)c1C(=O)O` gave Beta cell apopt 89.5* and A1 inh -1.0.
CN1/C(=C\C(=S)NC(=O)c2ccc([N+](=O)[O-])cc2)C(C)(C)c2ccccc21 was read as KLF5 inh -47.6, HIF act 0.1, Beta cell apopt 102.6*, A1 inh 0.7 and T cruzi repl 47.8.
Cc1cc(/C=N/NC(N)=S)c(C)n1-c1cccc(Cl)c1 was read as KLF5 inh -20.7, HIF act 0.0, Beta cell apopt -3.8, A1 inh -0.2 and T cruzi repl 73.3*.
CCCOc1ccccc1/C=C1\SC(N2CCCCC2)=NC1=O was read as KLF5 inh -83.7, HIF act -11.2, A1 inh -0.1 and T cruzi repl 9.8.
Screening CC(=O)n1cc([C@@H]2C=C(C(=O)N3CCOCC3)O[C@H](OCc3ccc(CO)cc3)C2)c2ccccc21 returned KLF5 inh 1.8, HIF act -0.2, Beta cell apopt -2.1, A1 inh 0.7 and T cruzi repl 26.1.
COc1ccc(/C=N/Nc2cc(C)nc3c(C)cccc23)cc1 was read as KLF5 inh -12.7, HIF act 1.8, Beta cell apopt 47.3, A1 inh 0.3 and T cruzi repl 74.2*.
`COCC(C)n1c(SCC(=O)Nc2ccc3c(c2)OCCO3)nc2ccccc2c1=O` (stereo unspecified) gave Beta cell apopt -1.7 and A1 inh -0.2.
For Cc1nc(Nc2ccc(Cl)c(Cl)c2)sc1C(=O)Nc1ccccc1 the results were KLF5 inh -5.2, HIF act 0.5, Beta cell apopt 86.4*, A1 inh 2.2 and T cruzi repl 49.9.
